Values after ≈ are worked out from the molar mass of the structure shown. Active and inactive are the calls of the source. No cut-off for these calls is given here.
Assays:
[1] = Intrinsic clearance in mouse liver microsomes by LC/MS/MS analysis; format: ADME, Microsome; details: read-out: CLH
In short: (§1)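 Compound depletion in liver microsomes of the named species, measured by LC/MS/MS. In vitro half-life gave hepatic extraction ratio and predicted metabolic clearance.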

[2] = Aqueous solubility of the compound at pH 6.8 after 24 hrs by high-throughput equilibrium solubility assay; format: physicochemical; details: buffer
In short: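 Miniaturized shake-flask equilibrium method. DMSO stock removed by centrifugal evaporation, aqueous buffer added, shaken 24 h. Plunger pushed through a filter membrane, shaken a further 30 min, and filtrate quantified by HPLC.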

[3] = system: Mycobacterium tuberculosis; test: Antimicrobial activity against Mycobacterium tuberculosis H37Rv ATCC 27294 after 5 days by three-fold serial dilution assay; format: functional; details: H37Rv ATCC 27294, 120 h
In short: (§2)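 H37Rv grown in 7H9 broth with 0.05% Tween 80 and 10% ADS. Compounds in 90% DMSO, three-fold serially diluted in duplicate. Early-log culture diluted to OD600 0.02 was added, then incubated at 37 °C for 5 days. Growth read by absorbance. MIC50 (50% growth inhibition) taken from non-linear curve fits. Isoniazid ran as internal control in every assay.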

[4] = system: Mycobacterium tuberculosis; test: Ratio of isoniazid MIC50 to compound MIC50 against Mycobacterium tuberculosis H37Rv ATCC 27294; format: functional; in short: as §2
[5] = Intrinsic clearance in rat liver microsomes by LC/MS/MS analysis; format: ADME; details: read-out: CLH; in short: as §1
[6] = Intrinsic clearance in human liver microsomes by LC/MS/MS analysis; format: ADME; details: read-out: CLH; in short: as §1
[7] = Oral bioavailability in mouse at 25 mg/kg by LC/MS analysis; format: ADME, organism-based; details: in vivo
In short: (§3)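 Mice dosed p.o. at 25 mg/kg (2.5 mg/mL) or i.v. at 5 mg/kg (1 mg/mL). Vehicles varied: propanediol/solutol in pH 4.6 acetate buffer, or microemulsion/Cremophor-based mixes. Blood taken 0.08–24 h (i.v. first point 0.02 h), three mice per time point. Plasma extracted with acetonitrile:methanol:acetic acid and quantified by LC/MS/MS (LLOQ 1–3 ng/mL). Noncompartmental analysis of mean profiles; F from dose-corrected p.o./i.v. AUC.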

[8] = Elimination half life in mouse at 25 mg/kg, po by LC/MS analysis; format: ADME, organism-based; set-up: dose 25 mg/kg, route oral; details: in vivo, read-out: beta t1/2 (converted); in short: as §3
[9] = Cmax in mouse at 25 mg/kg, po by LC/MS analysis; format: ADME, organism-based; set-up: dose 25 mg/kg, route oral; details: in vivo; in short: as §3
[10] = AUC (0 to 24 hrs) in mouse at 25 mg/kg, po by LC/MS analysis; format: ADME, organism-based; set-up: time < 24 hr, dose 25 mg/kg, route oral; details: plasma; in short: as §3
[11] = Elimination half life in mouse at 5 mg/kg, iv by LC/MS analysis; format: ADME, organism-based; set-up: dose 5 mg/kg, route intravenous; details: in vivo, read-out: beta t1/2 (converted); in short: as §3
[12] = Clearance in mouse at 5 mg/kg, iv by LC/MS analysis; format: ADME, organism-based; set-up: dose 5 mg/kg, route intravenous; details: in vivo; in short: as §3
[13] = Volume of distribution at steady state in mouse at 5 mg/kg, iv by LC/MS analysis; format: ADME, organism-based; set-up: dose 5 mg/kg, route intravenous; details: in vivo, read-out: Vdss; in short: as §3
[14] = system: Mycobacterium tuberculosis; test: Antitubercular activity against Mycobacterium tuberculosis H37Rv infected in Balb/c mouse model assessed as log CFU reduction at 100 mg/kg, po qd administered for 28 days relative to untreated control; format: functional, organism-based; set-up: dose 100 mg/kg
In short: (§4)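 Balb/c mice infected intranasally on day 0 with 10^3 H37Rv bacilli. Oral dosing, once daily, 7 days a week for 28 days, began 7 days post-infection at 25 or 75 mg/kg; ethambutol 100 mg/kg served as positive control. Lungs removed aseptically and homogenized. CFU counted by serial dilution plating on 7H11 agar; log lung CFU compared with untreated controls.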

[15] = Elimination half life in mouse at 5 mg/kg, iv and 75 mg/kg, po by LC/MS analysis; format: ADME, organism-based; details: in vivo, read-out: beta t1/2 (converted)
THP-1 = test: Cytotoxicity against human THP1 cells; format: cell-based
[16] = system: Mycobacterium tuberculosis; test: Antitubercular activity against Mycobacterium tuberculosis H37Rv infected in Balb/c mouse model assessed as log CFU reduction at 75 mg/kg, po qd administered for 28 days relative to untreated control; format: functional; in short: as §4
[17] = AUC (0 to 24 hrs) in mouse at 5 mg/kg, iv and 75 mg/kg, po by LC/MS analysis; format: ADME, organism-based; details: plasma
[18] = system: Mycobacterium tuberculosis; test: Antitubercular activity against Mycobacterium tuberculosis H37Rv infected in Balb/c mouse model assessed as log CFU reduction at 25 mg/kg, po qd administered for 28 days relative to untreated control; format: functional; in short: as §4

Compound | microsomal CLint [1] | solubility thermodynamic at 24 h [2] | MIC50 [3] | other results
CC1CCC(NC(=O)c2cc3c(Cl)cc(F)cc3[nH]2)CC1 (stereo not given) | 77 µL/min/mg | < 4 µM | 0.18 µM (≈ 0.0556 µg/mL) | –
Cc1cc(C)c2cc(C(=O)Nc3ccccc3)[nH]c2c1 | – | < 4 µM | 16 µM (≈ 4.23 µg/mL) | –
CC1CCC(NC(=O)c2cc3c(Cl)c(Cl)ccc3[nH]2)CC1 (stereo not given) | 60.8 µL/min/mg | – | 0.22 µM (≈ 0.0716 µg/mL) | –
CC1CCC(NC(=O)c2cc3cccc(Cl)c3[nH]2)CC1 (stereo not given) | 1040 µL/min/mg | – | 1.49 µM (≈ 0.433 µg/mL) | –
CC1CCC(NC(=O)c2cc3cc(Cl)cc(Cl)c3[nH]2)CC1 (stereo not given) | 187 µL/min/mg | – | 0.41 µM (≈ 0.133 µg/mL) | –
COCCNC(=O)c1cc2c(C)cc(C)cc2[nH]1 | – | 620 µM (≈ 153 µg/mL) | > 20 µM | –
CCC(CC)NC(=O)c1cc2c(C)cc(C)cc2[nH]1 | – | < 4 µM | 4.33 µM (≈ 1.12 µg/mL) | –
CC1CCC(NC(=O)c2cc3c(F)cc(F)cc3[nH]2)CC1 (stereo not given) | 866 µL/min/mg | < 4 µM | 0.3 µM (≈ 0.0877 µg/mL) | –
CC1CCC(NC(=O)c2cc3c(F)cc(Cl)cc3[nH]2)CC1 (stereo not given) | 28 µL/min/mg | < 4 µM | 0.19 µM (≈ 0.0587 µg/mL) | –
Cc1cc(C)c2cc(C(=O)NC3CCN(C)CC3)[nH]c2c1 | – | > 10000 µM | > 20 µM | –
C[C@H]1CCCC[C@H]1NC(=O)c1cc2c(Cl)cc(Cl)cc2[nH]1 | 89 µL/min/mg | < 4 µM | 0.053 µM (≈ 0.0172 µg/mL) | –
Cc1cc(C)c2cc(C(=O)N[C@@H]3CCCC[C@@H]3C)n(C)c2c1 | – | – | > 20 µM | –
Cc1cc(C)c2c(c1)NC(C(=O)N[C@@H]1CCCC[C@@H]1C)C2 (stereo not given in full) | – | < 4 µM | 1.24 µM (≈ 0.355 µg/mL) | –
Cc1cc(C)c2cc(C(=O)N[C@@H]3CCCC[C@@H]3C)[nH]c2c1 | 433 µL/min/mg | < 4 µM | 0.079 µM (≈ 0.0225 µg/mL) | Ratio [4]: 4
Cc1cc(C)c2cc(C(=O)NC3CCCCC3O)[nH]c2c1 (stereo not given) | – | 56 µM (≈ 16 µg/mL) | 8.9 µM (≈ 2.55 µg/mL) | –
CC1CCC(NC(=O)c2cc3c(Cl)cccc3[nH]2)CC1 (stereo not given) | 462 µL/min/mg | – | 0.19 µM (≈ 0.0553 µg/mL) | –
CC1CCC(NC(=O)c2cc3ccc(Cl)c(Cl)c3[nH]2)CC1 (stereo not given) | 308 µL/min/mg | – | 0.97 µM (≈ 0.315 µg/mL) | –
Cc1cc(C)c2cc(C(=O)N(C)C3CCCCC3)[nH]c2c1 | – | – | > 20 µM | –
Cc1cc(C)c2nc(C(=O)N[C@@H]3CCCC[C@@H]3C)[nH]c2c1 | – | – | > 20 µM | –
O=C(NC1CCC(F)(F)CC1)c1cc2c(Cl)cc(Cl)cc2[nH]1 | 23 µL/min/mg | < 4 µM | 0.85 µM (≈ 0.295 µg/mL) | microsomal CLint [5]: 38.8 µL/min/mg; microsomal CLint [6]: 7.8 µL/min/mg
CC1CCC(NC(=O)c2cc3cc(Cl)ccc3[nH]2)CC1 (stereo not given) | 122 µL/min/mg | – | 1.29 µM (≈ 0.375 µg/mL) | –

Compound | microsomal CLint [1] | solubility thermodynamic at 24 h [2] | MIC50 [3] | other results
CC1CCC(NC(=O)c2cc3c(Cl)cc(Cl)cc3[nH]2)CC1 (stereo not given) | 37 µL/min/mg | < 4 µM | 0.15 µM (≈ 0.0488 µg/mL) | bioavailability [7]: 48%; half-life [8]: 4.2 h; Cmax [9]: 7.23 µM; AUC(0-t) at 24 h [10]: 30.4 µM·h; half-life [11]: 6.89 h; clearance [12]: 20.1 mL/min/kg; Vd [13]: 2.2 L/kg
CC1CCC(NC(=O)c2cc3c(Cl)ccc(Cl)c3[nH]2)CC1 (stereo not given) | 40.4 µL/min/mg | – | > 20 µM | –
C[C@H]1CC[C@H](NC(=O)c2cc3c(F)cc(F)cc3[nH]2)CC1 | 149 µL/min/mg | < 4 µM | 0.16 µM (≈ 0.0468 µg/mL) | –
Cc1cc(C)c2cc(C(=O)NC3CCCCC3)[nH]c2c1 | – | < 4 µM | 0.82 µM (≈ 0.222 µg/mL) | –
C[C@H]1CC[C@@H](NC(=O)c2cc3c(Cl)cc(Cl)cc3[nH]2)CC1 | 47 µL/min/mg | < 4 µM | 0.18 µM (≈ 0.0585 µg/mL) | –
Cc1cc(C)c2cc(C(=O)NC(C)C)[nH]c2c1 | – | 20 µM (≈ 4.61 µg/mL) | > 20 µM | –
CC1CCC(NC(=O)c2cc3cc(Cl)c(Cl)cc3[nH]2)CC1 (stereo not given) | 73.3 µL/min/mg | – | 0.16 µM (≈ 0.052 µg/mL) | –
NNC(=O)c1ccncc1 [ISONIAZID] | – | – | 0.33 µM (≈ 0.0453 µg/mL) | –
Cc1cc2[nH]c(C(=O)N[C@@H]3CCCC[C@@H]3C)cc2c(C)n1 | – | – | > 20 µM | –
Cc1cc(C)c2cc(C(=O)NC3CCCCCC3)[nH]c2c1 | – | < 4 µM | 0.1 µM (≈ 0.0284 µg/mL) | –
CC[C@@H](CO)NCCN[C@@H](CC)CO | – | – | – | Activity [14]: Active
Cc1cc(C)c2cc(C(=O)NCCC(C)C)[nH]c2c1 | – | – | 3.26 µM (≈ 0.842 µg/mL) | –
C[C@H]1CCCC[C@H]1NC(=O)c1cc2c(F)cc(F)cc2[nH]1 | 660 µL/min/mg | < 4 µM | 0.28 µM (≈ 0.0819 µg/mL) | –
Cc1nc(C)c2cc(C(=O)N[C@@H]3CCCC[C@@H]3C)[nH]c2n1 | – | 143 µM (≈ 41 µg/mL) | > 20 µM | –
Cc1cc(C)c2cc(C(=O)NCC(C)C)[nH]c2c1 | – | – | 11.8 µM (≈ 2.9 µg/mL) | –
CCC(C)NC(=O)c1cc2c(C)cc(C)cc2[nH]1 (stereo not given) | – | 22 µM (≈ 5.38 µg/mL) | 9.33 µM (≈ 2.28 µg/mL) | –
C[C@H]1CC[C@H](NC(=O)c2cc3c(Cl)cc(Cl)cc3[nH]2)CC1 | 3.4 µL/min/mg | < 4 µM | 0.14 µM (≈ 0.0455 µg/mL) | half-life [15]: 5.29 h; Activity (THP-1): > 20 µM; FC [16]: 0.88; microsomal CLint [5]: 30.5 µL/min/mg; microsomal CLint [6]: 10 µL/min/mg; AUC(0-t) [17]: 89.1 µM·h
CC1(C)CCC(NC(=O)c2cc3c(F)cc(F)cc3[nH]2)CC1 | 132 µL/min/mg | < 4 µM | 0.023 µM (≈ 0.00705 µg/mL) | FC [16]: 4.6; FC [18]: 2.4; bioavailability [7]: 51%; half-life [8]: 5.18 h; Cmax [9]: 4.21 µM; AUC(0-t) at 24 h [10]: 35.5 µM·h; half-life [11]: 4.47 h; clearance [12]: 18.7 mL/min/kg; Vd [13]: 2.24 L/kg; microsomal CLint [5]: 87 µL/min/mg; microsomal CLint [6]: 3.4 µL/min/mg
CC1CCC(NC(=O)c2cc3ccc(Cl)cc3[nH]2)CC1 (stereo not given) | 433 µL/min/mg | – | 0.23 µM (≈ 0.0669 µg/mL) | –
CC1(C)CCC(NC(=O)c2cc3c(Cl)cc(Cl)cc3[nH]2)CC1 | 13 µL/min/mg | < 4 µM | 0.015 µM (≈ 0.00509 µg/mL) | half-life [15]: 8.14 h; Activity (THP-1): > 20 µM; FC [16]: 4.79; FC [18]: 2.6; bioavailability [7]: 53%; half-life [8]: 5.96 h; Cmax [9]: 3.51 µM; AUC(0-t) at 24 h [10]: 33.9 µM·h; half-life [11]: 5.25 h; clearance [12]: 18.1 mL/min/kg; Vd [13]: 4.11 L/kg; microsomal CLint [5]: 139 µL/min/mg; microsomal CLint [6]: 59 µL/min/mg; AUC(0-t) [17]: 70.3 µM·h
Cc1cc(C)c2cc(C(=O)NC3CCOCC3)[nH]c2c1 | – | 17 µM (≈ 4.63 µg/mL) | > 20 µM | –

From ChEMBL document CHEMBL3085699, “Design, synthesis, and biological evaluation of indole-2-carboxamides: a promising class of antituberculosis agents” (J Med Chem, 2013)
